Measurements taken from ChEMBL document CHEMBL2331522, “Dibenzocyclooctadiene lignans and norlignans from fruits of Schisandra wilsoniana” (J Nat Prod, 2013).
Converted amounts (≈) assume the structure as drawn.

Assays:
[1] = Therapeutic index, ratio of CC50 for human C8166 cells to EC50 for HIV1; assay type: cell-based; conditions: read-out: Ratio CC50/EC50
[2] = test system: Human immunodeficiency virus 1; test: Antiviral activity against HIV1 assessed as reduction in virus-induced cytopathogenicity; assay type: functional, organism-based
Outline: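 Test compounds were added to C8166 cells infected with HIV-1 and scored for protection from virus-induced cytopathic effect. The concentration giving 50% protection is reported as EC50.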

[3] = Cytotoxicity against human C8166 cells by MTT assay; assay type: cell-based

| SMILES | selectivity ratio [1] | EC50 [2] [µg/mL] | CC50 [3] [µg/mL] |
| --- | --- | --- | --- |
| COc1cc2c(c(OC)c1O)-c1c(cc(OC)c(OC)c1OC)C[C@H](C)[C@H](C)[C@H]2O [MARLIGNAN M] | 9.39 | 3.42 (≈ 8.17 µM) | 32.1 (≈ 76.7 µM) |
| COc1cc2c(c(O)c1OC)-c1c(cc(OC)c(OC)c1O)[C@H](O)[C@@H](C)[C@@H](C)C2 [MARLIGNAN N] | 7.67 | 6.18 (≈ 15.3 µM) | 47.4 (≈ 117 µM) |
| COc1c(O)cc2c(c1OC)-c1c(cc3c(c1OC)OCO3)C[C@H](C)[C@H](C)[C@H]2O [MARLIGNAN O] | 12.1 | 5.84 (≈ 14.5 µM) | 70.6 (≈ 175 µM) |
| COc1c2c(cc3c1-c1c(cc4c(c1O)OCO4)C[C@H](C)[C@H](C)[C@H]3OC)OCO2 [MARLIGNAN P] | 23.5 | 3.18 (≈ 7.94 µM) | 74.6 (≈ 186 µM) |
| COc1c2c(cc3c1-c1c(cc4c(c1O)OCO4)[C@H](OC)[C@@H](C)[C@@H](C)C3)OCO2 [MARLIGNAN Q] | 5.33 | 4.22 (≈ 10.5 µM) | 22.5 (≈ 56.2 µM) |
| COc1cc2c(c(O)c1OC)-c1c(cc3c(c1OC)OCO3)[C@H](OC)[C@@H](C)[C@@H](C)C2 [MARLIGNAN R] | 9.48 | 3.87 (≈ 9.29 µM) | 36.7 (≈ 88.1 µM) |
| COc1cc2c(c(OC)c1OC)-c1c(cc3c(c1O)OCO3)[C@H](OC)[C@@H](C)[C@@H](C)C2 [MARLIGNAN S] | 10.3 | 4.14 (≈ 9.94 µM) | 42.8 (≈ 103 µM) |
| COc1ccc(C(c2ccc(OC)c(O)c2)[C@H](C(=O)O)C(CO)CO)cc1O [MARLPHENOL E] | 21.2 | 3.47 (≈ 8.84 µM) | 73.5 (≈ 187 µM) |
| COc1ccc([C@@H](c2ccc3c(c2)OCO3)[C@H](C(=O)O)C(CO)CO)cc1O [MARLPHENOL F] | 27.6 | 2.97 (≈ 7.61 µM) | 82.1 (≈ 210 µM) |
| COc1cc(C(O)C(C(=O)O)C(CO)CO)ccc1O (stereo unspecified) [MARPHENOL C] | 26.9 | 3.14 (≈ 11 µM) | 84.5 (≈ 295 µM) |
| COc1cc(C(O)C(C(=O)O)C(CO)CO)cc(O)c1OC (stereo unspecified) [MARPHENOL D] | 29.1 | 3.22 (≈ 10.2 µM) | 93.8 (≈ 297 µM) |
| Cc1cn([C@H]2C[C@H](N=[N+]=[N-])[C@@H](CO)O2)c(=O)[nH]c1=O [ZIDOVUDINE] | > 46500 | 0.0043 (≈ 0.0161 µM) | > 200 |
